# ABHD4 inh: inhibits mouse alpha/beta hydrolase domain 4. AID 720543. purified mABHD4, FP-Rh probe fluorescence polarization. 0.54% of 370,000 active. Q8VD66. inhibition, % at 8.92 µM;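 active = inhibition exceeding the mean over every tested compound plus 3 SD, cut at about 30% in these data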;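 note: 0% = plate median of compound wells and 100% = S159A mutant with DMSO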
#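 Test system: mABHD4 protein | Buffer or medium: HEPES pH 7.0 buffer, 150 mM NaCl, 0.01% Pluronic F-127 | Probe or stimulus: FP-Rh fluorescent activity-based probe, added after compound pre-incubation | Timing: Pre-incubation 45 min, probe exposure 60 min, at 25 °C | Technique: Fluorescence polarization, excitation 525 nm, emission 598 nm, BODIPY TMR filters | Repeats: Single well per compound (singlicate)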
# TCR-CD3 inh: blocks the human TCR-CD3 interaction. TAMRA-labeled TCR probe fluorescence, biochemical. inhibition, % at 9.4 µM. 0.37% of 360,000 active. AID 651800; in the data active = inhibition above about 19%;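 note: recombinant mutant TCR 2C K166C tagged with TAMRA read by polarization; 0% = receptor in buffer alone and 100% = receptor with positive control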
# SIAE primary: human SIAE inhibition, primary screen | SIAE FP-Rh probe binding, fluorescence polarization | inhibition, % at 9.66 µM | 0.69% of 370,000 active | Q9HAT2;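 active = inhibition above a cutoff: mean of compounds within the control limits plus 3 SD of those, cut at about 17% in these data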;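 note: 0% = plate median of compound wells and 100% = probe without SIAE protein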
# PRMT1 FP inh: blocks human protein arginine methyltransferase 1 | Q99873 | recombinant PRMT1, activity-based probe fluorescence polarization | inhibition, % at 2.79 µM | 1.3% of 370,000 active;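 active = inhibition above about 21% made by adding two undisclosed values, limit read from the data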
# HTRA1 inhibitor: HTRA1 (human) protease inhibition; Q92743; recombinant HTRA1, FP-rhodamine activity-based probe, fluorescence polarization; 0.5% of 340,000 active; inhibition, % at 5.96 µM; AID 504803; in the data active = inhibition above about 36%;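 note: 0% = enzyme with DMSO and 100% = wells lacking enzyme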
# Target sequence (Q92743 whole entry, looked up): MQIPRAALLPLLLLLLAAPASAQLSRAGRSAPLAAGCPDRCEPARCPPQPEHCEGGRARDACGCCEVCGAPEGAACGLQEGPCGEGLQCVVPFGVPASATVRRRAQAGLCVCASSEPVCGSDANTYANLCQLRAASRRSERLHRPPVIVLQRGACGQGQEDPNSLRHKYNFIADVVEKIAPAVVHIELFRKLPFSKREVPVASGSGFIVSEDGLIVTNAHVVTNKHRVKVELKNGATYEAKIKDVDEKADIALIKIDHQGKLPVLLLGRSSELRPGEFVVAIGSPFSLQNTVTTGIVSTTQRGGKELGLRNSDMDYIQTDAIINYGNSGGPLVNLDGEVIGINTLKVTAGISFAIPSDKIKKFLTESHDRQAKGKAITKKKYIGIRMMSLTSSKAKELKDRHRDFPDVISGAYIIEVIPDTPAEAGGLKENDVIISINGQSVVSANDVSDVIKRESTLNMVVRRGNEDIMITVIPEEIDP
# PRMT1 inh conf: PRMT1 (human) inhibition, FP confirmation. 42% of 3,300 active. inhibition, % at 2.79 µM. recombinant His-PRMT1, activity-based probe fluorescence polarization. shares compounds with PRMT1 FP inh;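 active = mean inhibition across replicates above the hit cutoff derived for the earlier primary screen, cut at about 22% in these data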
# An asterisk follows results filed as active; x = no result shown. Compounds with a hit are over-represented: about 2.6% of the library has one in this group of screens.
SMILES,ABHD4 inh,TCR-CD3 inh,SIAE primary,PRMT1 FP inh,HTRA1 inhibitor,PRMT1 inh conf
O=C(Cc1ccc([N+](=O)[O-])cc1)N/N=C/c1cccs1,4,-7,5,1,-7,x
Cc1cc(N2CCN(C(=O)OC(C)(C)C)C[C@H]2C)ccc1N1CC[C@@H](O)C1,24,5,4,61*,x,11
CC(=O)NC(c1cc(F)c2cccnc2c1O)C1CC1 (stereo unspecified),2,1,-1,0,16,x
Cc1ccc(S(=O)(=O)CCC(=O)Nc2cccc(S(=O)(=O)N3CCCCCC3)c2)cc1,-2,-4,-3,2,-14,x
O=C(N/N=C/C=C/c1ccco1)/C(=C/c1ccccc1)NC(=O)c1ccccc1,3,0,8,30*,14,16
O=C(Nc1nc(-c2ccco2)c(-c2ccco2)s1)C1CC(=O)N(c2ccc3c(c2)OCCO3)C1 (stereo unspecified),-1,8,9,38*,11,10
O=C(CSc1ccc(-c2ccco2)nn1)c1ccc(F)cc1,22,9,5,54*,21,13
CC(C)[C@H](NC(=O)c1ccc(Cl)c(Cl)c1)C(=O)N1CCC[C@H]1C(=O)NCc1ccccc1,0,9,0,0,x,x
Cc1nc2ccc(S(=O)(=O)NC(CC(C)C)C(=O)O)cc2s1 (stereo unspecified),-12,4,2,35*,-1,3
Cc1cc(O)cc2c1C(=O)/C(=C/c1ccco1)O2,9,-1,-9,28*,1,19
O=C(O)Cn1cc(C(=S)N2CCCCC2)c2ccccc21,15,-2,-1,25*,0,5
O=C(O)c1ccccc1NC(=S)NC(=O)c1sc2ccccc2c1Cl,0,-6,0,32*,-1,32*
CC1CCC(=NNC(=O)c2ccccc2-n2cccc2)CC1 (stereo unspecified),-10,1,0,-4,3,x
COC(=O)Nc1nnc(-c2ccco2)s1,5,2,7,1,x,x
CCOC(=O)Cc1csc(NS(=O)(=O)c2ccc(Br)cc2)n1,3,9,0,0,9,x
CCCNC(=O)C1(C)CCCN(CC(=O)c2ccccc2OC)C1 (stereo unspecified),3,-6,6,4,x,x
CCOC(=O)C(=Cc1c[nH]c2ccc(S(=O)(=O)N(C)C)cc12)C(=O)OCC,-10,-1,-7,1,-11,x
COc1ccc(-c2csc(NNC3=NCCCCC3)n2)cc1,10,6,6,38*,x,32*
Cc1cc(C)c2sc(C)[n+](CCCS(=O)(=O)[O-])c2c1,-1,-8,-3,51*,2,32*
Cc1cccc(-n2c(C)c(-c3ccccc3)[nH]c2=S)c1,5,1,8,34*,-1,16
CCOc1cccc(C2C(C(=O)c3ccc(C)o3)=C(O)C(=O)N2c2nccs2)c1 (stereo unspecified),-1,-1,6,65*,-4,38*
O=C(CNC(=O)c1ccc(Br)o1)Nc1cccc(S(=O)(=O)N2CCCC2)c1,-3,-5,7,3,-4,x
S=c1[nH]nc(COc2ccccc2)n1/N=C/c1ccc(Br)s1,-11,12,8,26*,-14,12
CN1C2=N[C@@H](c3cccc(C(F)(F)F)c3)CC(=O)N2/C(=C\c2ccccc2)[C@H]1c1ccccc1,17,x,0,55*,x,47*
NCCSC1CC(=O)N(Cc2ccc(F)cc2)C1=O (stereo unspecified),0,9,-2,27*,3,11
COC(=O)COc1ccc2c(c1)O/C(=C\c1ccco1)C2=O,15,-1,1,31*,18,1
O=C(O)CC(SCC(=O)Nc1ccccc1)C(=O)O (stereo unspecified),-5,0,3,-3,13,x
C[C@H]1CN([C@@H](C)CO)C(=O)CCCn2nncc2CO[C@@H]1CN(C)S(=O)(=O)c1cccs1,0,0,4,-1,x,x
C=CCn1c(SCC(=O)c2ccc(O)c(O)c2)nnc1-c1cccnc1,18,18,8,11,16,x
CC(=O)Oc1ccc(N2C(=O)CC(N3CCOCC3)C2=O)cc1 (stereo unspecified),1,1,3,43*,1,11
